Measured values from ChEMBL document CHEMBL2062460, “Disubstituted thiourea derivatives and their activity on CNS: synthesis and biological evaluation” (Eur J Med Chem, 2012).
In brackets after ≈: the same amount, converted by molar mass. Activity calls are given as the source filed them. No cut-off for these calls is given here.

Assays:
Enterococcus hirae [1] = experiment: Antibacterial activity against Enterococcus hirae ATCC 10541 at 400 ug/disc after 18 hrs by disc diffusion method; assay type: functional; details: ATCC 10541, 18 h, read-out: DIZ
Method in brief: (§1)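 Disc diffusion per CLSI on Mueller–Hinton II agar; 9 mm paper discs loaded from methanol or DMSO solutions to 400 µg per disc, dried; growth inhibition zone diameter read after 18 h at 35 °C.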

[2] = test system: Staphylococcus epidermidis; experiment: Antibacterial activity against methicillin-resistant Staphylococcus epidermidis clinical isolate 377/09 after 18 hrs by twofold serial agar dilution technique; assay type: functional; details: clinical isolate 377/09, 18 h
Method in brief: (§2)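 Clinical isolates came from patients in Warsaw Medical University Hospitals and were classed as methicillin-susceptible or -resistant. MIC was determined by twofold serial agar dilution on Mueller–Hinton II agar (CLSI), 3.125–400 µg/mL in agar, with compounds in methanol or DMSO. Inoculum was 10^4 CFU/mL and plates were read after 18 h at 35 °C.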

[3] = test system: Staphylococcus epidermidis; experiment: Antibacterial activity against methicillin-resistant Staphylococcus epidermidis clinical isolate 315/08 after 18 hrs by twofold serial agar dilution technique; assay type: functional; details: clinical isolate 315/08, 18 h; method in brief: as §2
Staphylococcus aureus [4] = experiment: Antibacterial activity against methicillin-resistant Staphylococcus aureus clinical isolate 356/09 after 18 hrs by twofold serial agar dilution technique; assay type: functional; details: clinical isolate 356/09, 18 h; method in brief: as §2
[5] = test system: Staphylococcus epidermidis; experiment: Antibacterial activity against methicillin-resistant Staphylococcus epidermidis clinical isolate 317/08 after 18 hrs by twofold serial agar dilution technique; assay type: functional; details: clinical isolate 317/08, 18 h; method in brief: as §2
[6] = test system: Staphylococcus epidermidis; experiment: Antibacterial activity against Staphylococcus epidermidis ATCC 12228 at 400 ug/disc after 18 hrs by disc diffusion method; assay type: functional; details: ATCC 12228, 18 h, read-out: DIZ; method in brief: as §1
Pseudomonas aeruginosa [7] = experiment: Antibacterial activity against Pseudomonas aeruginosa NCTC 6749 at 400 ug/disc after 18 hrs by disc diffusion method; assay type: functional, organism-based; method in brief: as §1
Staphylococcus aureus [8] = experiment: Antibacterial activity against methicillin-resistant Staphylococcus aureus clinical isolate 357/09 after 18 hrs by twofold serial agar dilution technique; assay type: functional; details: clinical isolate 357/09, 18 h; method in brief: as §2
Staphylococcus aureus [9] = experiment: Antibacterial activity against Staphylococcus aureus ATCC 6538 after 18 hrs by twofold serial agar dilution technique; assay type: functional; details: ATCC 6538, 18 h
Method in brief: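 Twofold serial agar dilution on Mueller–Hinton II agar, following CLSI guidelines. Compounds were dissolved in methanol or DMSO and tested at final agar concentrations of 3.125–400 µg/mL. Final inoculum was 10^4 CFU/mL.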

Micrococcus luteus [10] = experiment: Antibacterial activity against Micrococcus luteus ATCC 10240 after 18 hrs by twofold serial agar dilution technique; assay type: functional; details: ATCC 10240, 18 h
Staphylococcus aureus [11] = experiment: Antibacterial activity against methicillin-susceptible Staphylococcus aureus clinical isolate 267/08 after 18 hrs by twofold serial agar dilution technique; assay type: functional; details: clinical isolate 267/08, 18 h; method in brief: as §2
Bacillus subtilis [12] = experiment: Antibacterial activity against Bacillus subtilis ATCC 6633 at 400 ug/disc after 18 hrs by disc diffusion method; assay type: functional; details: ATCC 6633, 18 h, read-out: DIZ; method in brief: as §1
Staphylococcus aureus [13] = experiment: Antibacterial activity against methicillin-resistant Staphylococcus aureus clinical isolate 376/09 after 18 hrs by twofold serial agar dilution technique; assay type: functional; details: clinical isolate 376/09, 18 h; method in brief: as §2
Staphylococcus aureus [14] = experiment: Antibacterial activity against methicillin-susceptible Staphylococcus aureus clinical isolate 367/09 after 18 hrs by twofold serial agar dilution technique; assay type: functional; details: clinical isolate 367/09, 18 h; method in brief: as §2
Bacillus cereus [15] = experiment: Antibacterial activity against Bacillus cereus ATCC 11778 after 18 hrs by twofold serial agar dilution technique; assay type: functional; details: ATCC 11778, 18 h
[16] = test system: Staphylococcus epidermidis; experiment: Antibacterial activity against methicillin-resistant Staphylococcus epidermidis clinical isolate 340/09 after 18 hrs by twofold serial agar dilution technique; assay type: functional; details: clinical isolate 340/09, 18 h; method in brief: as §2
Bacillus subtilis [17] = experiment: Antibacterial activity against Bacillus subtilis ATCC 6633 after 18 hrs by twofold serial agar dilution technique; assay type: functional; details: ATCC 6633, 18 h
Escherichia coli = experiment: Antibacterial activity against Escherichia coli ATCC 10538 at 400 ug/disc after 18 hrs by disc diffusion method; assay type: functional, organism-based; method in brief: as §1
Staphylococcus aureus [18] = experiment: Antibacterial activity against methicillin-susceptible Staphylococcus aureus clinical isolate 372/09 after 18 hrs by twofold serial agar dilution technique; assay type: functional; details: clinical isolate 372/09, 18 h; method in brief: as §2
[19] = test system: Human immunodeficiency virus 1; experiment: Antiviral activity against HIV1 infected in human MT4 cells assessed as virus-induced cytopathogenicity after 4 days by MTT assay; assay type: functional, organism-based; details: Human immunodeficiency virus 1, MT4, 96 h
Bacillus cereus [20] = experiment: Antibacterial activity against Bacillus cereus ATCC 11778 at 400 ug/disc after 18 hrs by disc diffusion method; assay type: functional; details: ATCC 11778, 18 h, read-out: DIZ; method in brief: as §1
Staphylococcus aureus [21] = experiment: Antibacterial activity against Staphylococcus aureus ATCC 6538 at 400 ug/disc after 18 hrs by disc diffusion method; assay type: functional; details: ATCC 6538, 18 h, read-out: DIZ; method in brief: as §1
Staphylococcus aureus [22] = experiment: Antibacterial activity against Staphylococcus aureus ATCC 29213 at 400 ug/disc after 18 hrs by disc diffusion method; assay type: functional; details: ATCC 29213, 18 h, read-out: DIZ; method in brief: as §1
[23] = test system: Staphylococcus epidermidis; experiment: Antibacterial activity against methicillin-resistant Staphylococcus epidermidis clinical isolate 342/09 after 18 hrs by twofold serial agar dilution technique; assay type: functional; details: clinical isolate 342/09, 18 h; method in brief: as §2
Staphylococcus aureus [24] = experiment: Antibacterial activity against methicillin-resistant Staphylococcus aureus clinical isolate 309/08 after 18 hrs by twofold serial agar dilution technique; assay type: functional; details: clinical isolate 309/08, 18 h; method in brief: as §2
Staphylococcus aureus [25] = experiment: Antibacterial activity against methicillin-susceptible Staphylococcus aureus clinical isolate 269/08 after 18 hrs by twofold serial agar dilution technique; assay type: functional; details: clinical isolate 269/08, 18 h; method in brief: as §2
Pseudomonas aeruginosa [26] = experiment: Antibacterial activity against Pseudomonas aeruginosa ATCC 15442 at 400 ug/disc after 18 hrs by disc diffusion method; assay type: functional, organism-based; method in brief: as §1
Staphylococcus aureus [27] = experiment: Antibacterial activity against methicillin-resistant Staphylococcus aureus clinical isolate 329/08 after 18 hrs by twofold serial agar dilution technique; assay type: functional; details: clinical isolate 329/08, 18 h; method in brief: as §2
Staphylococcus aureus [28] = experiment: Antibacterial activity against methicillin-resistant Staphylococcus aureus clinical isolate 307/08 after 18 hrs by twofold serial agar dilution technique; assay type: functional; details: clinical isolate 307/08, 18 h; method in brief: as §2
[29] = test system: Staphylococcus epidermidis; experiment: Antibacterial activity against methicillin-resistant Staphylococcus epidermidis clinical isolate 318/08 after 18 hrs by twofold serial agar dilution technique; assay type: functional; details: clinical isolate 318/08, 18 h; method in brief: as §2
Enterococcus hirae [30] = experiment: Antibacterial activity against Enterococcus hirae ATCC 10541 after 18 hrs by twofold serial agar dilution technique; assay type: functional; details: ATCC 10541, 18 h
Staphylococcus aureus [31] = experiment: Antibacterial activity against methicillin-susceptible Staphylococcus aureus clinical isolate 338/08 after 18 hrs by twofold serial agar dilution technique; assay type: functional; details: clinical isolate 338/08, 18 h; method in brief: as §2
Staphylococcus aureus [32] = experiment: Antibacterial activity against Staphylococcus aureus ATCC 25923 at 400 ug/disc after 18 hrs by disc diffusion method; assay type: functional; details: ATCC 25923, 18 h, read-out: DIZ; method in brief: as §1
Staphylococcus aureus [33] = experiment: Antibacterial activity against methicillin-susceptible Staphylococcus aureus clinical isolate 339/09 after 18 hrs by twofold serial agar dilution technique; assay type: functional; details: clinical isolate 339/09, 18 h; method in brief: as §2
Micrococcus luteus [34] = experiment: Antibacterial activity against Micrococcus luteus ATCC 9341 at 400 ug/disc after 18 hrs by disc diffusion method; assay type: functional; details: ATCC 9341, 18 h, read-out: DIZ; method in brief: as §1
Staphylococcus aureus [35] = experiment: Antibacterial activity against methicillin-resistant Staphylococcus aureus clinical isolate 275/08 after 18 hrs by twofold serial agar dilution technique; assay type: functional; details: clinical isolate 275/08, 18 h; method in brief: as §2
Staphylococcus aureus [36] = experiment: Antibacterial activity against methicillin-susceptible Staphylococcus aureus clinical isolate 369/09 after 18 hrs by twofold serial agar dilution technique; assay type: functional; details: clinical isolate 369/09, 18 h; method in brief: as §2

SMILES: S=C(Nc1ccc(Br)cc1)Nc1nc[nH]n1
- zone of inhibition at 400 µg/disc (Enterococcus hirae [1]): 25 mm
- MIC [2]: 25 µg/mL (≈ 83.8 µM)
- MIC [3]: 50 µg/mL (≈ 168 µM)
- MIC (Staphylococcus aureus [4]): 50 µg/mL (≈ 168 µM)
- MIC [5]: 100 µg/mL (≈ 335 µM)
- zone of inhibition at 400 µg/disc [6]: 16 mm
- diameter of the inhibition zone (DIZ) (Pseudomonas aeruginosa [7]): inactive
- MIC (Staphylococcus aureus [8]): 50 µg/mL (≈ 168 µM)
- MIC (Staphylococcus aureus [9]): 50 µg/mL (≈ 168 µM)
- MIC (Micrococcus luteus [10]): 12.5 µg/mL (≈ 41.9 µM)
- MIC (Staphylococcus aureus [11]): 25 µg/mL (≈ 83.8 µM)
- zone of inhibition at 400 µg/disc (Bacillus subtilis [12]): 30 mm
- MIC (Staphylococcus aureus [13]): 50 µg/mL (≈ 168 µM)
- MIC (Staphylococcus aureus [14]): 50 µg/mL (≈ 168 µM)
- MIC (Bacillus cereus [15]): 12.5 µg/mL (≈ 41.9 µM)
- MIC [16]: 25 µg/mL (≈ 83.8 µM)
- MIC (Bacillus subtilis [17]): 12.5 µg/mL (≈ 41.9 µM)
- diameter of the inhibition zone (DIZ) (Escherichia coli): inactive
- MIC (Staphylococcus aureus [18]): 25 µg/mL (≈ 83.8 µM)
- EC50 [19]: > 100 µM
- zone of inhibition at 400 µg/disc (Bacillus cereus [20]): 18 mm
- zone of inhibition at 400 µg/disc (Staphylococcus aureus [21]): 16 mm
- zone of inhibition at 400 µg/disc (Staphylococcus aureus [22]): 16 mm
- MIC [23]: 25 µg/mL (≈ 83.8 µM)
- MIC (Staphylococcus aureus [24]): 50 µg/mL (≈ 168 µM)
- MIC (Staphylococcus aureus [25]): 25 µg/mL (≈ 83.8 µM)
- diameter of the inhibition zone (DIZ) (Pseudomonas aeruginosa [26]): inactive
- MIC (Staphylococcus aureus [27]): 50 µg/mL (≈ 168 µM)
- MIC (Staphylococcus aureus [28]): 50 µg/mL (≈ 168 µM)
- MIC [29]: 25 µg/mL (≈ 83.8 µM)
- MIC (Enterococcus hirae [30]): 400 µg/mL (≈ 1340 µM)
- MIC (Staphylococcus aureus [31]): 50 µg/mL (≈ 168 µM)
- zone of inhibition at 400 µg/disc (Staphylococcus aureus [32]): 22 mm
- MIC (Staphylococcus aureus [33]): 50 µg/mL (≈ 168 µM)
- zone of inhibition at 400 µg/disc (Micrococcus luteus [34]): 28 mm
- MIC (Staphylococcus aureus [35]): 100 µg/mL (≈ 335 µM)
- MIC (Staphylococcus aureus [36]): 50 µg/mL (≈ 168 µM)
